The source made the active and inactive calls. The calls are words filed in the database; no cut-off is given here.
Legend:
[1] = target: T1, Nitric oxide synthase, inducible (Mus musculus) (UniProt P29477); assay: Inhibition of iNOS-mediated LPS-induced nitric oxide production in mouse RAW264.7 cells; format: cell-based
T1 sequence (whole entry): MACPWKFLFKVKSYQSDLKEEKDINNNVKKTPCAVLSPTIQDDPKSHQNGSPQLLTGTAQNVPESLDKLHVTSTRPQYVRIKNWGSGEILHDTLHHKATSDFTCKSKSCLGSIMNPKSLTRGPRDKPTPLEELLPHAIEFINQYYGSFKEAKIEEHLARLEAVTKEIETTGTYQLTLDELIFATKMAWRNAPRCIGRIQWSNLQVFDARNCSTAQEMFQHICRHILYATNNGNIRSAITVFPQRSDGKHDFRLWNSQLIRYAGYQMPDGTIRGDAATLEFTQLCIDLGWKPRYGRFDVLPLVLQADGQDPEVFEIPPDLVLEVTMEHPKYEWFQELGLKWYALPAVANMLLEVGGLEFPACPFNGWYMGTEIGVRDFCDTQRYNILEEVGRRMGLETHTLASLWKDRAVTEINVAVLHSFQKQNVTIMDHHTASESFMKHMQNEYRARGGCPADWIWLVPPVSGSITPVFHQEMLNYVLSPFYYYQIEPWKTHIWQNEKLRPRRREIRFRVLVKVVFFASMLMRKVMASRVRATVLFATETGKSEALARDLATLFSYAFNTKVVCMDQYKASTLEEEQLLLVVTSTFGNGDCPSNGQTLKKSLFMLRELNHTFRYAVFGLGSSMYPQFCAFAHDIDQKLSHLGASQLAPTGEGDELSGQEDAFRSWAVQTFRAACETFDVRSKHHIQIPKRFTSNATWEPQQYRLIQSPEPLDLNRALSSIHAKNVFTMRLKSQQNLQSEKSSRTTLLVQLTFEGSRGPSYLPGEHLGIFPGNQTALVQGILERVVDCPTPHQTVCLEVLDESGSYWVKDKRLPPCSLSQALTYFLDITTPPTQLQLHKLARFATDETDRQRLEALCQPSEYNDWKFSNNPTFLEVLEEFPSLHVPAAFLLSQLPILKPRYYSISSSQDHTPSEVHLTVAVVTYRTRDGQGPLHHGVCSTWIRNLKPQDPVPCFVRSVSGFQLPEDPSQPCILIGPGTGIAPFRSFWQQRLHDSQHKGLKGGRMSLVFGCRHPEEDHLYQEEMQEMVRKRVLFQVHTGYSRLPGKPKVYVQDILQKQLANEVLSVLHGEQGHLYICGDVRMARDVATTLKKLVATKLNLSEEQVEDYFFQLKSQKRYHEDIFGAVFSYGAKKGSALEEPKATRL

Leishmania braziliensis [2] = assay: Antileishmanial activity against promastigotes form of Leishmania braziliensis MHOM/BR/75/M2904 after 72 hrs; format: functional; settings: MHOM/BR/75/M2904, 72 h
Outline: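 5.0 × 10^6 promastigotes/mL were exposed to 500, 100, 50, 25, 10, 5 and 1 (DMSO ≤1% final) at 28 °C for 72 h, and living parasites were counted in a Neubauer chamber. IC50 came from linear regression, mean ± standard error of three independent experiments.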

[3] = Selectivity index, ratio of CC50 for african green monkey Vero cells to IC50 for promastigotes form of Leishmania braziliensis MHOM/BR/75/M2904; format: functional
[4] = Cytotoxicity against african green monkey Vero cells after 72 hrs; format: cell-based; settings: chlorocebus sabaeus
Leishmania braziliensis [5] = assay: Antileishmanial activity against promastigotes form of Leishmania braziliensis MHOM/BR/75/M2904 at 50 uM after 72 hrs; format: functional
Vero = assay: Cytotoxicity against african green monkey Vero cells at 50 uM after 72 hrs; format: cell-based; settings: chlorocebus sabaeus

inhibition [1] | IC50 (Leishmania braziliensis [2]) | Compound | Ratio CC50/IC50 [3] | CC50 at 72 h [4] | inhibition (Leishmania braziliensis [5]) | Activity (Vero)
Active |  | COc1cc(OC)c(C(=O)/C=C/c2ccccc2Cl)c(OC)c1 |  |  |  | 
 | 194 µM | COc1cc(O)c(C(=O)/C=C/c2cccc(Cl)c2)c(OC)c1 | 1.8 | 341 µM |  | 
 | 12.8 µM | COc1cc(OC)c(C(=O)/C=C/c2ccccc2)cc1OC | 30.6 | 392 µM |  | 

More lines, now with the values behind:

Compound | inhibition [1] | IC50 (Leishmania braziliensis [2]) | Ratio CC50/IC50 [3] | CC50 at 72 h [4] | inhibition (Leishmania braziliensis [5]) | Activity (Vero)
COc1cccc(/C=C/C(=O)c2cc(OC)c(OC)cc2OC)c1 |  | 14 µM | 21.1 | 295 µM |  | 
COc1cc(OC)c(C(=O)/C=C/c2ccc(Cl)cc2)cc1OC |  | 29.7 µM | 9.4 | 279 µM |  | 
COc1cc(OC)c(C(=O)/C=C/c2ccc(Cl)c(Cl)c2)cc1OC |  | 148 µM | 6.1 | 906 µM |  | 
COc1cc(OC)c(C(=O)/C=C/c2ccccc2Cl)cc1OC |  |  |  |  | inactive | Non-toxic
COc1cc(OC)c(C(=O)/C=C/c2cccc(Cl)c2)cc1OC |  | 15.4 µM | 24.8 | 382 µM |  | 
N=C(N)c1ccc(OCCCCCOc2ccc(C(=N)N)cc2)cc1 [PENTAMIDINE] |  | 6 µM |  |  |  | 
COc1cc(OC)c(C(=O)/C=C/c2ccc3c(c2)OCO3)c(OC)c1 |  |  |  |  | inactive | Non-toxic

— ChEMBL document CHEMBL1811913, “Trimethoxy-chalcone derivatives inhibit growth of Leishmania braziliensis: synthesis, biological evaluation, molecular modeling and structure-activity relationship (SAR)” (Bioorg Med Chem, 2011)
